In ChEMBL document CHEMBL1132990, “Synthesis, conformational analysis, and biological activity of C-thioribonucleosides related to tiazofurin” (J Med Chem, 2000) one finds Control, IC50 and inhibition data, which are given here for three compounds.

Assay [1] has as its system K562. As to the kind of experiment: Tested for the influence on the ribonucleotide (GTP) concentration in myelogenous leukemia K562 cell culture. The class given is functional, Homo sapiens. In a few lines:
(§1)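 Cultured K562 cells given 100 µM compound (2 µM for reference furanoside) or saline for 2 h at 37 °C, then centrifuged, washed once in cold saline and extracted with cold 10% trichloroacetic acid before nucleotide pool measurement.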

For assay [2], the system named is K562. The assay is described as follows: Tested for the influence on the ribonucleotide (IMP) concentration in myelogenous leukemia K562 cell culture. It counts as functional, Homo sapiens. In a few lines:
as §1

Assay [3] relates to K562. As to the kind of experiment: Concentration required to inhibit 50% of the cell proliferation of the Human myelogenous leukemia K562 cells. It counts as functional, cell-based. In a few lines:
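K562 cells in log phase (RPMI 1640 + 10% FBS, 5% CO2, 37 °C), seeded at 1 × 10⁵ cells/mL and exposed continuously to compounds (0.5-100 µM, in saline) or saline for 48 h. Cells counted by Coulter counter; inhibition = % reduction in proliferation versus saline; IC50 = concentration giving 50% inhibition at 48 h.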

Assay [4] addresses Inosine-5'-monophosphate dehydrogenase (IMPDH) (Homo sapiens) (UniProt P20839+P12268). As to the kind of experiment: Inhibitory activity against Inosine-5'-monophosphate dehydrogenase in human myelogenous leukemia K562 cells in culture. The class given is cell-based. The following applies: concentration not given here.

Sequence of Inosine-5'-monophosphate dehydrogenase (IMPDH) (Homo sapiens) (P20839 whole entry, looked up, other chains not shown): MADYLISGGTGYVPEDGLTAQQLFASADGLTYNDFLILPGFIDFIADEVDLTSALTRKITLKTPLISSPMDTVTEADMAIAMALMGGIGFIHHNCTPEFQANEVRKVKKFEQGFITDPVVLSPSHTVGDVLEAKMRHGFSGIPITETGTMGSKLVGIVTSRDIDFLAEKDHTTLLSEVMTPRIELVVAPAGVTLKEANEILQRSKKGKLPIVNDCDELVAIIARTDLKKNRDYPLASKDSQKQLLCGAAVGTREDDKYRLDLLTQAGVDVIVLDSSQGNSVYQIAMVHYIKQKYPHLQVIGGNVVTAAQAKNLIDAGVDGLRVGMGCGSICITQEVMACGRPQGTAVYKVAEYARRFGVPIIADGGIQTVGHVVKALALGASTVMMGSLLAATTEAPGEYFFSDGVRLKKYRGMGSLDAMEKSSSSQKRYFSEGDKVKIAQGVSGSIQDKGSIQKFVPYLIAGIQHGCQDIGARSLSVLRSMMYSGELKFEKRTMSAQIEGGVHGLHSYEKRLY

With `NC(=O)c1csc([C@@H]2O[C@H](CO)[C@@H](O)[C@H]2O)c1`, the Control in assay [1] worked out at 96.6%; in assay [2], 112%. Besides, the IC50 in assay [3] is 1.7 µM. The compound further registered an inhibition in assay [4] of 76%.
Turning to `NC(=O)c1csc([C@@H]2S[C@H](CO)[C@H](O)C2O)c1` (stereo not given in full) [THIOPHENTHIOFURIN], the Control in assay [1] amounted to 83.9%; in assay [2], 111%. Besides, the concentration for half-maximal inhibition (IC50) in assay [3] turned out to be 67 µM.
For `NC(=O)c1coc([C@@H]2S[C@H](CO)[C@H](O)C2O)c1` (stereo not given in full) [FURANTHIOFURIN], the values for the Control in assay [1] and in assay [2] were 66.1% and 105%, respectively. In addition, the IC50 in assay [3] was 4700 µM.

A word on the IC50: it is the concentration that inhibits the measured activity by half. Higher therefore signals weaker potency. Usually inhibition stands for the relative decrease from the control value, in per cent. Low readings indicate little suppression, high ones strong suppression.
